Laboratory results published in PMC11900868 (Science Advances, 2025).

Tested on: CCl4-induced liver fibrosis mice
Test: Res treatment of CCl4-induced liver fibrosis, histology and immunohistochemistry
Type: in vivo, male Balb/c mice
Conditions: CCl4 10 weeks then discontinued; 10 mg/kg intraperitoneal twice a week
In short: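 Fibrosis induced in male Balb/c mice by intraperitoneal 20% CCl4 in olive oil twice weekly: 0.1 ml week 1, 0.15 ml week 2, 0.2 ml thereafter. After 10 weeks, CCl4 stopped and resveratrol given intraperitoneally at 10 mg/kg twice weekly for 1 or 3 weeks. Liver sections stained with H&E and Sirius red, plus α-SMA and FAP immunostaining. Percent positive area quantified; mean ± SD, ANOVA.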

## Oc1ccc(/C=C/c2cc(O)cc(O)c2)cc1 [Res, resveratrol]
  fibrotic tissue, HSCs activation and FAP expression after 1 week of treatment: significant reduction in fibrotic tissue, HSCs activation, and FAP expression levels
  fibrotic tissue, HSCs activation and FAP expression after 3 weeks of treatment: all parameters approached normal levels
